Screening data deposited in PubChem BioAssay by several laboratories.
NLRP3 yeast inh: inhibitors of NALP3 inflammasome in yeast. Yeast reconstituted NLRP3/ASC/caspase-1, beta-gal luminescence, 24 h. inhibition, % at 10 µM. 0.39% of 330,000 active;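 active means inhibition of 50% or more; inactive means inhibition below 50%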;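 further: plate controls were induced DMSO wells for no effect and uninduced yeast grown without galactose for full effect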
MC4R ag barr: human MC4R agonism via beta-arrestin; U2OS MC4R beta-arrestin complementation, luminescence; percent of melanotan II response, DMSO zero; activation, % at 8.9 µM; 0.98% of 360,000 active; AID 540308;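 active means activation above a per-plate cutoff, the mean activation of sample wells on that plate plus 3 SD, cut at about 8% in these data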
Target sequence (P32245 whole entry, looked up): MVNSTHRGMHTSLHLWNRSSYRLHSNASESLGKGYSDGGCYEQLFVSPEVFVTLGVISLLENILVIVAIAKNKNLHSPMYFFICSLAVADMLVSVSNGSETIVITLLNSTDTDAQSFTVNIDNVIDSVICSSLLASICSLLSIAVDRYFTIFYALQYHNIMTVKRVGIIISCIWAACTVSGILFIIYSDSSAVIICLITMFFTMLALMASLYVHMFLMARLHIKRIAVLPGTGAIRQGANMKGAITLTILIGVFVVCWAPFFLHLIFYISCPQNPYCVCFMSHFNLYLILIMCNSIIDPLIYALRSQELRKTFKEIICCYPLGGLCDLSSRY
MC4R antag cAMP: blocks human MC4R cAMP signaling | MC4R-expressing cells, MTII-stimulated cAMP, LANCE TR-FRET | inhibition, % at 6.5 µM | 0.48% of 360,000 active | AID 540295;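 active means inhibition above its plate's cutoff, the mean of tested wells on that plate plus 3 SD, cut at about 29% in these data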;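 further: 0% = Melanotan II alone and 100% = Melanotan II plus saturating MCL0020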
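Assay system: U2OS-MC4R stable cell line; Also added: Melanotan II; Technique: Eu-cAMP/anti-cAMP TR-FRET, emission 671 nm; Times: 30-min compound, 1-h challenge, 1-h detection, room temperature.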
A1 inh: inhibitors of the anti-apoptotic protein A1, read as caspase activation | MEF A1-2A-BIM cells, Caspase-Glo 3/7 luminescence, 3 h; percent of clofoctol response, vehicle zero | caspase activation, % (no concentration beside the values) | 0.066% of 330,000 active | AID 2462;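 active means over half of replicate activation scores above 10%, or exactly half above 10 with the replicate mean above 10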
Tb MetRS inh: blocks T. brucei methionyl-tRNA synthetase activity; purified T. brucei MetRS, ATP depletion, Kinase-Glo luminescence; inhibition, % at 11.9 µM; 0.4% of 360,000 active; AID 624268;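 active means inhibition above a per-plate cutoff of the control wells' mean inhibition plus 3 SD, cut at about 5.5% in these data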;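 further: 0% = DMSO wells median and 100% = median of wells with control inhibitor compound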
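assay system = parasite MetRS enzyme | timing = 15 min preincubation, 2 h reaction, all 25 °C | evaluation = percent inhibition relative to median high and low control wells | medium = HEPES buffer containing pyrophosphatase, BSA, spermine, DTT | compound = single dose, 11.9 µM final nominal, 0.9% final DMSO | detection = Kinase-Glo luminescence, ATP depletion format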
NALP1 yeast inh: blocks the NALP1 inflammasome reconstituted in yeast. inhibition, % at 10 µM. 0.61% of 280,000 active. S. cerevisiae NALP1/ASC/caspase-1 growth, X-gal OD620, 72 h; in the data active means inhibition mostly above about 24%, no sharp cut-off; inactive means mostly below about 32%
Starred values were filed as active, the others as inactive; i = inactive; . = no result given. The list is not random: actives were taken first. Their share in the collection is about 2.5%.

SMILES	NLRP3 yeast inh	MC4R ag barr	MC4R antag cAMP	A1 inh	Tb MetRS inh	NALP1 yeast inh
COc1ccc(NC(=O)c2cc(-c3cccnc3)nc3ccc(C)cc23)cc1OC	.	0.2	4.8	.	0.6	33.9*
Cc1ccc(S(=O)(=O)NC(=O)Nc2cccc(S(=O)(=O)N(C)C)c2)cc1	-5.9	-2.6	-8.6	2.0	-0.5	.
Cc1ccc(N2C(=O)C3Sc4[nH]c(=O)sc4C(c4ccccc4)C3C2=O)cc1 (centres undefined)	15.9	-1.1	7.6	0.4	-0.2	0.4
O=C(Nc1ccc(F)cc1)c1nc[nH]c1C(=O)Nc1ccc([N+](=O)[O-])cc1	18.5	-1.6	8.9	0.8	-0.5	10.1
CCOC(=O)Cn1c(=N)n(CCOc2ccc3ccccc3c2)c2ccccc21	3.1	9.6*	-5.2	0.3	4.8	23.9
CC(C)Sc1nc(-c2cccs2)nc2cc(Cl)ccc12	.	.	.	.	-0.9	.
C[C@@H]1CN([C@H](C)CO)C(=O)CCCn2nncc2CO[C@H]1CN(C)S(C)(=O)=O	.	3.1	0.2	.	-1.9	.
N#CC(=Cc1cccs1)c1nc(-c2ccc(Cl)cc2)cs1	.	9.2*	-9.6	.	0.2	.
O=C(NCc1nc2ccccc2[nH]1)c1ccc(S(=O)(=O)N2CCCC2)cc1	2.8	-2.5	4.0	0.1	2.4	-10.8
CC(c1ccc(O)cc1)(c1ccc(O)cc1)c1ccc(CCBr)cc1	13.5	17.7*	3.6	0.5	-1.1	24.4
COc1ccc(NC(=O)NCCCCc2ccccc2)cc1	25.5	-0.4	11.4	-1.7	-0.4	-0.3
Cc1ccc(OCC(=O)Nc2ccc3c4c(cccc24)CC3)c(C)c1	-1.8	6.7	-6.0	0.3	-0.5	22.6
Cc1ccc2nc(NC(=O)CSCc3ccccc3)sc2c1	14.1	8.9*	-4.8	-0.6	-1.6	-7.7
O=C(C1CC(=O)N(c2ccc3c(c2)OCCO3)C1)N1CCN(c2cccc(C(F)(F)F)c2)CC1 (centres undefined)	7.7	-4.4	-5.9	0.1	-0.1	.
Clc1ccc(-n2c(SCc3nc4ccccc4[nH]3)nnc2-c2ccncc2)cc1	11.9	1.3	7.7	0.4	6.7*	-2.3
Oc1c(Cl)cc(CN2CCOCC2)c2cccnc12	-16.1	1.2	-2.8	0.6	-0.4	.
CC(C)Oc1cc(F)ccc1-c1cc(C(=O)NCc2ccccc2)[nH]n1	.	0.5	14.1	.	-0.2	.
COc1cccc(C2c3c(-c4ccccc4O)n[nH]c3C(=O)N2Cc2ccco2)c1 (centres undefined)	5.8	-0.3	0.8	1.2	0.0	i
O=C(/C=C/Nc1ccccc1F)c1cccs1	24.5	0.1	-3.6	-8.8	-1.5	56.6*
NC1=NC[C@H](CC2CCCCC2)N1CCc1cc(C(F)(F)F)cc(C(F)(F)F)c1	2.2	9.3*	10.2	0.8	-0.7	.
CCOC(=O)c1c(C)[nH]c(C(=O)Cn2nnc(-c3ccccc3Cl)n2)c1C	0.0	2.0	3.6	-0.7	-0.2	4.1
Cc1nc(C)c(C(=O)OCC(=O)N(C)c2ccccc2)s1	25.5	-1.9	-2.4	.	-0.3	.
Cc1cc(N2C(=O)C=CC2=O)c([N+](=O)[O-])cc1C	-25.3	-3.2	-5.3	4.7	0.1	64.1*
N#CCC(=O)Nc1ccc(C(=O)NNC(=O)c2ccccc2-n2cccc2)cc1	5.4	-0.7	-3.0	0.4	0.4	.
CC1(C)C[C@H](O)[C@]2(CO)CC[C@]3(C)C(=CCC4[C@@]5(C)CC[C@H](O)C(C)(C)C5CC[C@]43C)[C@@H]2C1 (some centres undefined)	40.6	-0.5	1.8	0.6	-0.5	.
SMILES	NLRP3 yeast inh	MC4R ag barr	MC4R antag cAMP	A1 inh	Tb MetRS inh	NALP1 yeast inh
COc1cccc(CN(C)C(=O)CCN=C2NS(=O)(=O)c3ccccc32)c1	14.1	-2.0	12.0	0.3	-0.3	.
COc1cc(C(=S)N2CCN(c3cccc(Cl)c3)CC2)ccc1O	-27.1	5.5	-10.9	0.9	-1.8	-10.0
Cc1ccc(N2CCN(c3ccc(C)cc3)C2c2cccnc2)cc1	29.1	-0.2	11.0	-0.2	-0.7	39.8*
O=C(CSc1nnc(COc2ccc(Cl)cc2Cl)o1)Nc1ccccn1	0.4	8.9*	5.8	-0.5	0.5	17.9
CCc1ccc(NC(=O)Cn2nc(C(F)(F)F)c3c2CCC3)cc1	14.1	9.2*	-1.6	-0.5	0.1	12.5
CCCCN(Cc1ccco1)C(=O)c1cc2c(=O)[nH]c3ccc(C)cc3c2s1	9.6	36.3*	7.9	-0.3	0.4	10.4
O=C(Nc1ccc(Br)c(Cl)c1)C1CC1	21.4	-1.3	-6.4	1.3	-0.3	45.0*
CN(C1CCCCC1)S(=O)(=O)c1ccc2c(c1)CCC(=O)N2	0.2	-4.4	11.3	.	-0.1	.
CC(C)C[C@@H]1COc2cccc(N(C)CCO)c2S(=O)(=O)N1	.	.	.	.	-0.7	.
CCC(=O)N1CCN(c2nc3ccc(Br)cc3s2)CC1	-1.9	-3.1	15.6	1.2	-0.3	30.5*
O=C1CCCCC1C(Nc1ccc(Cl)cc1)c1ccccc1 (centres undefined)	-6.7	8.9*	1.9	-0.5	-0.4	15.2
CCn1nc(NC(=O)Cc2ccc(OC)cc2)c2cc3cccc(C)c3nc21	6.7	9.3*	9.6	1.4	0.3	6.4
Cc1ccc(/C=N/N=C/c2ccc(C)cc2)cc1	34.5	-1.0	16.2	0.4	0.6	35.7
CC(C)C[C@@H](CNCC(=O)[C@H](Cc1c[nH]c2ccccc12)NC(=O)c1[nH]cnc1C(=O)N[C@@H](C)CN)NC(=O)c1nc[nH]c1C(=O)N[C@@H](CC(=O)O)C(=O)O	.	-0.6	-1.5	.	10.9*	.
Cc1ccc(NC(=O)/C(=C/C=C/c2ccccc2)NC(=O)c2ccccc2)cc1	16.0	-0.5	-2.8	0.6	0.2	29.4
O=C(/C=C/Nc1ccc(F)cc1F)c1cccs1	27.2	0.4	-2.5	-8.7	-0.2	23.1
CCc1nc2ccc(C(=O)NCCCn3ccnc3)cn2c1N(C)Cc1cccs1	.	-2.6	4.5	.	-0.3	.
Cc1nnc(SCC(=O)Nc2c(Cl)cccc2Cl)n(N)c1=O	11.8	-3.6	-2.3	0.7	-0.4	.
CCCCCCCCCOC(=O)C(CC(=O)O)N1CCOCC1 (centres undefined)	19.7	0.7	4.9	0.6	-0.2	44.9*
Cc1cc(C)cc(OCC(=O)Nc2nc(-c3cccnc3)cs2)c1	19.9	9.2*	6.6	-0.4	-0.3	11.7
CCCCC(=O)N1CCN(c2nc3ccc(F)cc3s2)CC1	30.0	0.5	4.0	-16.9	-1.3	18.7
Cn1cnc([N+](=O)[O-])c1S(=O)(=O)c1ccc(Cl)cc1	.	-3.4	10.1	.	0.2	79.7*
